Test results: ChEMBL document CHEMBL1138845, “Design of non-nucleoside inhibitors of HIV-1 reverse transcriptase with improved drug resistance properties. 2” (J Med Chem, 2004)

What was measured:
HeLa [1] = assay: Inhibitory concentration against human immunodeficiency virus type 1 (with K103N/G190A resistant mutation) was determined in HeLa-CD4 MAGI assay; format: functional, cell-based
In short: (§1)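 Tested against a panel of recombinant, isogenic HIV-1 viruses, wild type and NNRTI-resistant strains carrying engineered single or double RT mutations. The readout was IC50.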

HeLa [2] = assay: Inhibitory concentration against human immunodeficiency virus type 1 (with K103N/V108I resistant mutation) was determined in HeLa-CD4 MAGI assay; format: functional, cell-based; in short: as §1
HeLa [3] = assay: Inhibitory concentration against human immunodeficiency virus type 1 (with K103N/Y181C resistant mutation) was determined in HeLa-CD4 MAGI assay; format: functional, cell-based; in short: as §1
HeLa [4] = assay: Inhibitory concentration against human immunodeficiency virus type 1 (with V106A/Y181C resistant mutation) was determined in HeLa-CD4 MAGI assay; format: functional, cell-based; in short: as §1
HeLa [5] = assay: Inhibitory concentration against human immunodeficiency virus type 1 (with V108I/Y181C resistant mutation) was determined in HeLa-CD4 MAGI assay; format: functional, cell-based; in short: as §1
MT4 [6] = assay: Ratio of cytotoxic concentration to that of inhibitory concentration as selectivity index was determined by MT-4 assay; format: functional, Homo sapiens
In short: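 Index is the IC50 in uninfected MT4 cells divided by the antiviral IC50 in MT4 cells infected with wild-type HIV-1 or the nevirapine-resistant strain carrying RT mutation Y181C.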

MT4 [7] = assay: Inhibitory concentration against wild type human immunodeficiency virus type 1 was determined by MT-4 assay; format: functional, cell-based
[8] = tested on: Human immunodeficiency virus 1; assay: Inhibitory concentration against wild type human immunodeficiency virus type 1 was determined by recombinant virus assay; format: functional, organism-based
In short: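 Isogenic recombinant HIV-1 carrying wild-type RT, tested in parallel with a panel of NNRTI-resistant RT mutants built on the same background; activity reported as IC50.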

MT4 [9] = assay: Inhibitory concentration against nevirapine resistant strain (with Y181C mutation in HIV-1 RT gene) of human immunodeficiency virus type 1 was determined by MT-4 assay; format: functional, cell-based
HeLa [10] = assay: Inhibitory concentration against human immunodeficiency virus type 1 (with G190A resistant mutation) was determined in HeLa-CD4 MAGI assay; format: functional, cell-based; in short: as §1
HeLa [11] = assay: Inhibitory concentration against human immunodeficiency virus type 1 (with K103N resistant mutation) was determined in HeLa-CD4 MAGI assay; format: functional, cell-based; in short: as §1
HeLa [12] = assay: Inhibitory concentration against human immunodeficiency virus type 1 (with V106A resistant mutation) was determined in HeLa-CD4 MAGI assay; format: functional, cell-based; in short: as §1
HeLa [13] = assay: Inhibitory concentration against human immunodeficiency virus type 1 (with V108I resistant mutation) was determined in HeLa-CD4 MAGI assay; format: functional, cell-based; in short: as §1
HeLa [14] = assay: Inhibitory concentration against human immunodeficiency virus type 1 (with Y181C resistant mutation) was determined in HeLa-CD4 MAGI assay; format: functional, cell-based; in short: as §1
HeLa [15] = assay: Inhibitory concentration against human immunodeficiency virus type 1 (with Y188C resistant mutation) was determined in HeLa-CD4 MAGI assay; format: functional, cell-based; in short: as §1

Compound | IC50 (HeLa [1]) [nM] | IC50 (HeLa [2]) [nM] | IC50 (HeLa [3]) [nM] | IC50 (HeLa [4]) [nM] | IC50 (HeLa [5]) [nM] | Ratio (MT4 [6]) | IC50 (MT4 [7]) [nM] | IC50 [8] [nM] | IC50 (MT4 [9]) [nM] | IC50 (HeLa [10]) [nM] | IC50 (HeLa [11]) [nM] | IC50 (HeLa [12]) [nM] | IC50 (HeLa [13]) [nM] | IC50 (HeLa [14]) [nM] | IC50 (HeLa [15]) [nM]
CC(C)c1c(O)nc2ccc(Cl)cc2c1OC#CC1CC1 | 52 | 1200 | 620 | 120 | 120 | >8000 | 24 | 16 | 31 | 3 | 320 | 57 | 36 | 39 | 18
CCOc1c(O)nc2ccc(Cl)cc2c1OCC1CCC1 | > 2000 | > 2000 | > 2000 | > 2000 | > 2000 | >8000 | 290 | 340 | 2090 | 170 | > 2000 | > 2000 | 890 | > 2000 | 390
CCCc1c(O)nc2ccc(Cl)cc2c1OC#CC1CC1 | 300 | 1400 | 1800 | 120 | 230 | >8000 | 109 | 38 | 120 | 15 | > 2000 | 220 | 60 | 92 | 70
CCCc1c(O)nc2ccc(F)cc2c1OC#CC1CC1 | 490 | > 2000 | 1400 | 380 | 370 | >8000 | 72 | 66 | 81 | 21 | > 2000 | 440 | 160 | 1 | 290
N#Cc1c(O)nc2ccccc2c1OCC1CCC1 | > 2000 | > 2000 | > 2000 | > 2000 | > 2000 | >8000 | > 8000 | > 2000 | > 8000 | > 2000 | > 2000 | > 2000 | > 2000 | > 2000 | > 2000
CCc1c(O)nc2ccc(F)cc2c1OCC1CCC1 | 1100 | > 2000 | > 2000 | > 2000 | 870 | >8000 | 39 | 89 | 230 | 110 | 270 | 1700 | 250 | 390 | 130
CCC(C)C#COc1c(C(C)C)c(O)nc2ccc(F)cc12 (stereo not given) | 230 | > 2000 | 640 | 130 | 140 | >6500 | 17 | 28 | 32 | 21 | 540 | 420 | 110 | 84 | 21
CC(C)c1c(O)nc2ccc(Cl)cc2c1OCC1CCC1 | 560 | > 2000 | > 2000 | 1900 | 440 | >500 | 29 | 15 | 230 | 9 | 560 | 380 | 79 | 210 | 32
CCOc1c(O)nc2ccc(F)cc2c1OCC1CCC1 | > 2000 | > 2000 | > 2000 | > 2000 | > 2000 | >8000 | 470 | 580 | 1070 | 86 | > 2000 | > 2000 | 1500 | > 2000 | 360
CCCc1c(O)nc2ccc(Cl)cc2c1OCC1CCC1 | 1300 | > 2000 | > 2000 | 630 | 600 | >40000 | 72 | 36 | 390 | 15 | 980 | 124 | 77 | > 2000 | 16
CCCc1c(O)nc2ccc(F)cc2c1OCC1CCC1 | > 2000 | > 2000 | > 2000 | 1700 | 560 | >8000 | 69 | 63 | 190 | 46 | 1800 | 1700 | 290 | 240 | 60
CCCc1c(O)nc2ccc(Cl)cc2c1OC1CCC1 | > 2000 | > 2000 | > 2000 | > 2000 | > 2000 | >8000 | 470 | 300 | 2500 | 220 | > 2000 | > 2000 | 690 | 1700 | 290
Cc1c(O)nc2ccc(F)cc2c1OCC1CCC1 | > 2000 | > 2000 | > 2000 | > 2000 | > 2000 | >8000 | 990 | 610 | 3900 | 250 | > 2000 | > 2000 | 1700 | > 2000 | 840
CC(C)c1c(O)nc2ccc(F)cc2c1OCC1CCC1 | 530 | > 2000 | > 2000 | > 2000 | 700 | >500 | 26 | 49 | 230 | 16 | 1700 | 1900 | 440 | 280 | 30
CCc1c(O)nc2ccc(F)cc2c1OC#CC1CC1 | 68 | 240 | 300 | 230 | 130 | >8000 | 25 | 25 | 15 | 6 | 420 | 340 | 60 | 24 | 100
CCCc1c(O)nc2ccc(Cl)cc2c1OCC1CC1 | > 2000 | > 2000 | > 2000 | > 2000 | 1700 | >40000 | 1100 | 120 | 8300 | 49 | > 2000 | 630 | 200 | 210 | 89
CCCc1c(O)nc2cc(OC)ccc2c1OCC1CCC1 | > 2000 | > 2000 | > 2000 | > 2000 | > 2000 | >8000 | > 8000 | > 2000 | > 8000 | > 2000 | > 2000 | > 2000 | > 2000 | > 2000 | > 2000
